Data taken from ChEMBL document CHEMBL1154674, “Synthesis and evaluation of three 18F-labeled aminophenylbenzothiazoles as amyloid imaging agents” (J Med Chem, 2009).

Assays:
Cerebellum = assay: Drug level in NMRI mouse cerebellum assessed as standard uptake value at 3.7 MBq/mL, iv after 2 mins by gamma counting; format: ADME, organism-based; details: in vivo
How it was run: (§1)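 Male NMRI mice (30-40 g) were anaesthetised with isoflurane. Each received 0.1 mL of HPLC-purified tracer, diluted in 0.9% NaCl to 3.7 MBq/mL (ethanol ≤10%), via a tail vein. Mice were decapitated at 2 or 60 min. Organs were dissected, weighed and γ-counted with background correction. SUV = (organ cpm/organ weight)/(total recovered counts/body weight). Blood mass was taken as 7% of body mass.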

Lung [1] = assay: Biodistribution in NMRI mouse lung assessed per gram of tissue at 3.7 MBq/mL, iv after 60 mins by gamma counting; format: ADME, organism-based; details: in vivo, 1 h
How it was run: (§2)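 Male NMRI mice (30-40 g) under isoflurane (1.5-2.5% in oxygen) got 0.1 mL of HPLC-purified tracer diluted with 0.9% NaCl to 3.7 MBq/mL (ethanol ≤10%) via tail vein. Mice were decapitated at 2 or 60 min p.i., and organs, blood and urine were weighed and γ-counted. Values are background-corrected %ID or %ID/g, with blood mass taken as 7% of body mass.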

[2] = Drug level in NMRI mouse spleen/pancreas assessed as standard uptake value at 3.7 MBq/mL, iv after 60 mins by gamma counting; format: ADME, organism-based; details: in vivo, 1 h; how it was run: as §1
[3] = Biodistribution in NMRI mouse spleen/pancreas at 3.7 MBq/mL, iv after 2 mins by gamma counting; format: ADME, organism-based; details: in vivo; how it was run: as §2
Liver [4] = assay: Biodistribution in NMRI mouse liver assessed per gram of tissue at 3.7 MBq/mL, iv after 60 mins by gamma counting; format: ADME, organism-based; details: in vivo, 1 h; how it was run: as §2
Lung [5] = assay: Biodistribution in NMRI mouse lung at 3.7 MBq/mL, iv after 60 mins by gamma counting; format: ADME, organism-based; details: in vivo, 1 h; how it was run: as §2
[6] = Drug level in normal rhesus monkey pons assessed as standard uptake value at 109.4 MBq, iv after 1.5 mins by microPET; format: ADME, organism-based, Macaca mulatta; details: in vivo, 0.025 h
Blood = assay: Biodistribution in NMRI mouse blood assessed per gram of tissue at 3.7 MBq/mL, iv after 60 mins by gamma counting; format: ADME, organism-based; details: in vivo, 1 h; how it was run: as §2
[7] = Drug level in NMRI mouse cerebrum assessed as standard uptake value at 3.7 MBq/mL, iv after 60 mins by gamma counting; format: ADME, organism-based; details: in vivo, 1 h; how it was run: as §1
[8] = Drug level in normal rhesus monkey parietal cortex assessed as standard uptake value at 109.4 MBq, iv after 42.5 mins by microPET; format: ADME, organism-based, Macaca mulatta; details: in vivo
[9] = Drug level in normal rhesus monkey pons assessed as standard uptake value at 109.4 MBq, iv after 47.5 mins by microPET; format: ADME, organism-based, Macaca mulatta; details: in vivo
Liver [10] = assay: Biodistribution in NMRI mouse liver at 3.7 MBq/mL, iv after 2 mins by gamma counting; format: ADME, organism-based; details: in vivo; how it was run: as §2
Heart = assay: Drug level in NMRI mouse heart assessed as standard uptake value at 3.7 MBq/mL, iv after 60 mins by gamma counting; format: ADME, organism-based; details: in vivo, 1 h; how it was run: as §1
[11] = Biodistribution in NMRI mouse cerebrum assessed per gram of tissue at 3.7 MBq/mL, iv after 60 mins by gamma counting; format: ADME, organism-based; details: in vivo, 1 h; how it was run: as §2
[12] = Drug level in normal rhesus monkey cerebellum assessed as standard uptake value at 81.2 MBq, iv after 10 mins by microPET; format: ADME, organism-based, Macaca mulatta; details: in vivo
How it was run: (§3)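 One normal rhesus monkey, each tracer given iv via the vena saphena (81.2, 96.3 or 109.4 MBq), with 1 day between tracer injections. Dynamic brain μPET over 180 min used frames of 5 × 60 s, 5 × 120 s, 9 × 300 s and 12 × 600 s. Images were reconstructed by filtered back projection with a RAMP filter. Regional time-activity curves were expressed as SUV.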

[13] = Drug level in normal rhesus monkey frontal cortex assessed as standard uptake value at 81.2 MBq, iv after 32.5 mins by microPET; format: ADME, organism-based, Macaca mulatta; details: in vivo
[14] = Drug level in normal rhesus monkey parietal cortex assessed as standard uptake value at 81.2 MBq, iv after 2.5 mins by microPET; format: ADME, organism-based, Macaca mulatta; details: in vivo
[15] = Drug level in normal rhesus monkey white matter assessed as standard uptake value at 81.2 MBq, iv after 37.5 mins by microPET; format: ADME, organism-based, Macaca mulatta; details: in vivo, 0.625 h
[16] = Drug level in normal rhesus monkey thalamus assessed as standard uptake value at 81.2 MBq, iv after 57.5 mins by microPET; format: ADME, organism-based, Macaca mulatta; details: in vivo
[17] = Drug level in normal rhesus monkey thalamus assessed as standard uptake value at 81.2 MBq, iv after 0.5 mins by microPET; format: ADME, organism-based, Macaca mulatta; details: in vivo
[18] = Drug level in normal rhesus monkey cerebellum assessed as standard uptake value at 81.2 MBq, iv after 27.5 mins by microPET; format: ADME, organism-based, Macaca mulatta; details: in vivo; how it was run: as §3
[19] = Drug level in normal rhesus monkey pons assessed as standard uptake value at 81.2 MBq, iv after 165 mins by microPET; format: ADME, organism-based, Macaca mulatta; details: in vivo, 2.75 h
[20] = Drug level in normal rhesus monkey frontal cortex assessed as standard uptake value at 152.9 MBq, iv after 12 mins by microPET; format: ADME, organism-based, Macaca mulatta; details: in vivo, 0.2 h
How it was run: (§4)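 Single normal rhesus monkey; tracer given iv via the vena saphena, 1 day apart from the other tracer injections. Dynamic μPET ran 90 min (5×60 s, 5×120 s, 9×300 s, 3×600 s). Images were reconstructed by filtered back projection with a RAMP filter. Regional time-activity curves were expressed as SUV.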

[21] = Drug level in normal rhesus monkey white matter assessed as standard uptake value at 152.9 MBq, iv after 42.5 mins by microPET; format: ADME, organism-based, Macaca mulatta; details: in vivo
[22] = Drug level in normal rhesus monkey frontal cortex assessed as standard uptake value at 152.9 MBq, iv after 22.5 mins by microPET; format: ADME, organism-based, Macaca mulatta; details: in vivo, 0.375 h; how it was run: as §4
[23] = Drug level in normal rhesus monkey parietal cortex assessed as standard uptake value at 152.9 MBq, iv after 52.5 mins by microPET; format: ADME, organism-based, Macaca mulatta; details: in vivo, 0.875 h
[24] = Drug level in normal rhesus monkey parietal cortex assessed as standard uptake value at 152.9 MBq, iv after 22.5 mins by microPET; format: ADME, organism-based, Macaca mulatta; details: in vivo, 0.375 h
[25] = Drug level in normal rhesus monkey thalamus assessed as standard uptake value at 152.9 MBq, iv after 0.5 mins by microPET; format: ADME, organism-based, Macaca mulatta; details: in vivo
[26] = Drug level in normal rhesus monkey cerebellum assessed as standard uptake value at 96.3 MBq, iv after 165 mins by microPET; format: ADME, organism-based, Macaca mulatta; details: in vivo, 2.75 h; how it was run: as §3
[27] = Drug level in normal rhesus monkey thalamus assessed as standard uptake value at 96.3 MBq, iv after 4.5 mins by microPET; format: ADME, organism-based, Macaca mulatta; details: in vivo, 0.075 h
[28] = Drug level in normal rhesus monkey cerebellum assessed as standard uptake value at 96.3 MBq, iv after 4.5 mins by microPET; format: ADME, organism-based, Macaca mulatta; details: in vivo, 0.075 h; how it was run: as §3
[29] = Drug level in normal rhesus monkey frontal cortex assessed as standard uptake value at 96.3 MBq, iv after 115 mins by microPET; format: ADME, organism-based, Macaca mulatta; details: in vivo
[30] = Drug level in normal rhesus monkey white matter assessed as standard uptake value at 96.3 MBq, iv after 75 mins by microPET; format: ADME, organism-based, Macaca mulatta; details: in vivo, 1.25 h
[31] = Drug level in normal rhesus monkey thalamus assessed as standard uptake value at 96.3 MBq, iv after 12 mins by microPET; format: ADME, organism-based, Macaca mulatta; details: in vivo, 0.2 h
[32] = Drug level in normal rhesus monkey frontal cortex assessed as standard uptake value at 96.3 MBq, iv after 32.5 mins by microPET; format: ADME, organism-based, Macaca mulatta; details: in vivo

SMILES: Nc1ccc2nc(-c3ccc([18F])cc3)sc2c1
- SUV (Cerebellum): 4.96
- Drug uptake (Lung [1]): 1.2%
- SUV [2]: 0.3
- Drug uptake [3]: 1.4%
- Drug uptake (Liver [4]): 5.6%
- Drug uptake (Lung [5]): 0.3%
- SUV [6]: 2.87
- Drug uptake (Blood): 0.6%
- SUV [7]: 0.31
- SUV [8]: 4.54
- SUV [9]: 4.7
- Drug uptake (Liver [10]): 39.8%
- SUV (Heart): 0.2
- Drug uptake [11]: 0.97%

SMILES: CNc1ccc2nc(-c3ccc([18F])cc3)sc2c1
- SUV [12]: 3.021
- SUV (Cerebellum): 3.97
- Drug uptake (Lung [1]): 1.4%
- SUV [2]: 0.3
- Drug uptake [3]: 1.4%
- SUV [13]: 5.574
- SUV [14]: 4.252
- SUV [15]: 3.78
- Drug uptake (Liver [4]): 8.3%
- Drug uptake (Lung [5]): 0.3%
- SUV [16]: 5.552
- Drug uptake (Blood): 0.9%
- SUV [17]: 0.855
- SUV [7]: 0.48
- SUV [18]: 2.224
- SUV [19]: 4.946
- Drug uptake (Liver [10]): 42.4%
- SUV (Heart): 0.4
- Drug uptake [11]: 1.39%

SMILES: [11CH3]Nc1ccc(-c2nc3ccc(O)cc3s2)cc1 [PITTSBURGH COMPOUND B]
- SUV (Cerebellum): 0.59
- Drug uptake (Lung [1]): 1.3%
- SUV [2]: 0.2
- Drug uptake [3]: 0.6%
- SUV [20]: 2.027
- Drug uptake (Liver [4]): 5%
- Drug uptake (Lung [5]): 0.3%
- SUV [21]: 1.04
- SUV [22]: 1.373
- Drug uptake (Blood): 1.1%
- SUV [23]: 0.799
- SUV [7]: 0.22
- Drug uptake (Liver [10]): 15.6%
- SUV (Heart): 0.7
- SUV [24]: 1.453
- Drug uptake [11]: 0.6%
- SUV [25]: 0.038

SMILES: CN(C)c1ccc2nc(-c3ccc([18F])cc3)sc2c1
- SUV (Cerebellum): 3.35
- Drug uptake (Lung [1]): 1.9%
- SUV [2]: 0.4
- Drug uptake [3]: 1.5%
- Drug uptake (Liver [4]): 8%
- Drug uptake (Lung [5]): 0.6%
- Drug uptake (Blood): 0.9%
- SUV [26]: 0.79
- SUV [27]: 1.93
- SUV [7]: 0.72
- SUV [28]: 1.63
- Drug uptake (Liver [10]): 41.9%
- SUV [29]: 1.66
- SUV [30]: 1.5
- SUV (Heart): 0.5
- Drug uptake [11]: 1.94%
- SUV [31]: 2.38
- SUV [32]: 2.14
